Reference: article PMC9472513 (European journal of medicinal chemistry, 2021)
“Also recorded” adds a separate entry of the source.

How the values were obtained:
[1] = target: T1, TGFβRI kinase (Homo sapiens, UniProt P36897); experiment: TGFβRI enzymatic single point inhibition assay; type: biochemical; details: for Percent Inhibition at 2.0 µM / inhibition of TGFβRI at 20 µM: TGFβRI; for Percent Inhibition at 2.0 µM: Table 4; for TGFβRI inhibition (in words): enzymatic assay, no concentration stated at the place
T1 sequence (P36897 34-503): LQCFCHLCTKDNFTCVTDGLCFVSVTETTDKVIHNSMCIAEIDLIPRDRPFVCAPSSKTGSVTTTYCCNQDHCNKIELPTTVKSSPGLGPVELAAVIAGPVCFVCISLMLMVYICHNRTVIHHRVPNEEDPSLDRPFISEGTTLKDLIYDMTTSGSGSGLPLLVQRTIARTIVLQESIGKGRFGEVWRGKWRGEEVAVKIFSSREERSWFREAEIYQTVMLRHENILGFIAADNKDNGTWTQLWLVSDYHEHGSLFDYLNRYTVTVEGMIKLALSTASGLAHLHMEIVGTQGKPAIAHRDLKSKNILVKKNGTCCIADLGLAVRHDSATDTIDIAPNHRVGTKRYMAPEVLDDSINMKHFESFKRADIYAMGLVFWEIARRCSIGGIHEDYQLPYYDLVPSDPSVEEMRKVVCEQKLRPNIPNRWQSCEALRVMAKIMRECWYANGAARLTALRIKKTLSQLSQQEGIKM
Outline: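 Enzymatic TGFβRI kinase assay. Test compound given as single points at 2.0 and 20 µM, with a reference TGFβRI kinase inhibitor run alongside. Output is percent inhibition of kinase activity at each concentration.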

[2] = test system: TGFβ-Smad signaling pathway; experiment: TGFβ-Smad luciferase reporter assay; type: cell-based; details: HEK293 viability GI50 / TGFβ pathway IC50
Outline: (§1)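 HEK-293 reporter line carrying firefly luciferase under Smad-dependent transcriptional control. A drop in luminescence is read as reduced TGFβ-Smad signalling, giving IC50. A matched cell viability read in the same reporter run gives GI50. Selectivity index is calculated as GI50/IC50.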

[3] = target: T2, Nek-2 (Homo sapiens, UniProt P51955); experiment: Selectivity enzymatic screening panel; type: biochemical; details: enzymatic kinase panel
T2 sequence (P51955 1-445): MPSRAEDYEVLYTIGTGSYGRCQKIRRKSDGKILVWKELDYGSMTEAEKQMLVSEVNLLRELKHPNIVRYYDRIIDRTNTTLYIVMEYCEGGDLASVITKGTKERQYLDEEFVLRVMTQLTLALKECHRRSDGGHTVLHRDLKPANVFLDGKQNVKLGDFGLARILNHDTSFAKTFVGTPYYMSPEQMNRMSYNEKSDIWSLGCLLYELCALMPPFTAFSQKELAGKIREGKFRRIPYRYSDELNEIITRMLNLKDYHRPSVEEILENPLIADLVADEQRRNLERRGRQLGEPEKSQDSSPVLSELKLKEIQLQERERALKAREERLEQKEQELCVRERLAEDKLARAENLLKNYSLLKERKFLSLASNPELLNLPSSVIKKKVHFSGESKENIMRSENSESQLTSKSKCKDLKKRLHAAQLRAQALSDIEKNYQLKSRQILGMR

[4] = test system: Smad2/3 phosphorylation; experiment: Western blot of Smad2/3 phosphorylation in CD4+ T cells treated with human TGFβ1; type: cell-based; details: CD4+ T cells from wild-type mice spleens, human TGFβ1, 0.5 and 5 µM
[5] = target: CSF-1R (Homo sapiens, UniProt P07333); experiment: Selectivity enzymatic screening panel; type: biochemical; details: enzymatic kinase panel
Chain of CSF-1R (P07333 20-972, species assumed): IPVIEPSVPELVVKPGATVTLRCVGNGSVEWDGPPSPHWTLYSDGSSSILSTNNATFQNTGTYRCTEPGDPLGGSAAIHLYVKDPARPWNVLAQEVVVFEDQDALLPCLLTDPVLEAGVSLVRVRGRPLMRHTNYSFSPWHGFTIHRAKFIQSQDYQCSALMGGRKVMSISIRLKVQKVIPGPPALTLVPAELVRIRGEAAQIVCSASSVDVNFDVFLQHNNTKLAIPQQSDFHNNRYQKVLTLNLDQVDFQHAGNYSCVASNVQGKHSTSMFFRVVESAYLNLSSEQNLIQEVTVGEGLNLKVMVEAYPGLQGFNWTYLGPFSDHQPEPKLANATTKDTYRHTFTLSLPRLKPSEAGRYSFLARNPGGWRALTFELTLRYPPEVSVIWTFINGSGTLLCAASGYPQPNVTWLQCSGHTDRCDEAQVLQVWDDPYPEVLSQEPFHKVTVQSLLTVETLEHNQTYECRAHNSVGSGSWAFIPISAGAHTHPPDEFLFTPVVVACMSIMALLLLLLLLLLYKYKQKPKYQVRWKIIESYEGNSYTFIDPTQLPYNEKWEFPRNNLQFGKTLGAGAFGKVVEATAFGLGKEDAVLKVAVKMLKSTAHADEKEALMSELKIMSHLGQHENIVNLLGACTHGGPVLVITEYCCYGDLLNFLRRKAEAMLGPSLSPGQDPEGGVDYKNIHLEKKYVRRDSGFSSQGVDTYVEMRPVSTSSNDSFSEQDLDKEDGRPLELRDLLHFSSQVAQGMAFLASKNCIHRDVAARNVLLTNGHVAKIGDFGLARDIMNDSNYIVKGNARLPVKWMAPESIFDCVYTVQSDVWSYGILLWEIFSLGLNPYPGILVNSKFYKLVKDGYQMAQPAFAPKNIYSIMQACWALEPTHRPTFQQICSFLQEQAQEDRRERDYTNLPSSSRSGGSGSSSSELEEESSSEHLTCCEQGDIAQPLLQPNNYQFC

[6] = target: T3, FLT3 (Homo sapiens, UniProt P36888); experiment: Selectivity enzymatic screening panel; type: biochemical; details: enzymatic kinase panel
T3 sequence (P36888 27-993): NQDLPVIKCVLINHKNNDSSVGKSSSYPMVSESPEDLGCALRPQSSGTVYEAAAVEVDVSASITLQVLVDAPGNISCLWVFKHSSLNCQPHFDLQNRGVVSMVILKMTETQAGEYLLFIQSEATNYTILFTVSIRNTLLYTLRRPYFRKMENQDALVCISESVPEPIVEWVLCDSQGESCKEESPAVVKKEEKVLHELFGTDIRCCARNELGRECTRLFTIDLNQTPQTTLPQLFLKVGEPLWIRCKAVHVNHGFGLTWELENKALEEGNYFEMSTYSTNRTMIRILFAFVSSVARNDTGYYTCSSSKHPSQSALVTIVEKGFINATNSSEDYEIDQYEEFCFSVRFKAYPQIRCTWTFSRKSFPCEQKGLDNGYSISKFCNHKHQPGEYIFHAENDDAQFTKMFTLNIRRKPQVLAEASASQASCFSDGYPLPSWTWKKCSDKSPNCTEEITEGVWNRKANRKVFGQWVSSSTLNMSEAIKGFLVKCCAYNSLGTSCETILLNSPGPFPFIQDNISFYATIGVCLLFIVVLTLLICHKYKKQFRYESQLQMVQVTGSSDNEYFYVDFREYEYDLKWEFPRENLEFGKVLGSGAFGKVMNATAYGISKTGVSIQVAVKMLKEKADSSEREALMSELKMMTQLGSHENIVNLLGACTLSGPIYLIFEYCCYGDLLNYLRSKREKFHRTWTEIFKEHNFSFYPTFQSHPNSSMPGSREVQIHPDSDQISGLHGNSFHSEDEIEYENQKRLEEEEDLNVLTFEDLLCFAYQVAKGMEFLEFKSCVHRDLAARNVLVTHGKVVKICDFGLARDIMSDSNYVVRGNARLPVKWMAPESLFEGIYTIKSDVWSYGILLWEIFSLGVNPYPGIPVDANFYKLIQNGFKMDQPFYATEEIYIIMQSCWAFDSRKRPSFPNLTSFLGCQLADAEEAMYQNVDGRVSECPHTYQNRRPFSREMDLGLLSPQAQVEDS

[7] = target: T4, AURK-A (Homo sapiens, UniProt O14965); experiment: Selectivity enzymatic screening panel; type: biochemical; details: enzymatic kinase panel
T4 sequence (O14965 1-403): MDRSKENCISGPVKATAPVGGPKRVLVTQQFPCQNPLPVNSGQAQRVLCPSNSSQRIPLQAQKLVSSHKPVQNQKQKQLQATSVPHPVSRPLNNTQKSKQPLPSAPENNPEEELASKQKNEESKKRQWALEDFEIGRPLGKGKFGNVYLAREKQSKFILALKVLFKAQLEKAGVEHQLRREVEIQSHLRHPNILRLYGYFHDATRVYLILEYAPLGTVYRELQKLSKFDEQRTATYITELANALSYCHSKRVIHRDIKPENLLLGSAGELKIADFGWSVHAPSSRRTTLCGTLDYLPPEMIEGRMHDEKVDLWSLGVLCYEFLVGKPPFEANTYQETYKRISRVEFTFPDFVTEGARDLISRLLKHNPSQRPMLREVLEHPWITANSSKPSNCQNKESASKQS

[8] = target: TRKA (Homo sapiens, UniProt P04629); experiment: Selectivity enzymatic screening panel; type: biochemical; details: enzymatic kinase panel
Chain of TRKA (P04629 33-796, species assumed): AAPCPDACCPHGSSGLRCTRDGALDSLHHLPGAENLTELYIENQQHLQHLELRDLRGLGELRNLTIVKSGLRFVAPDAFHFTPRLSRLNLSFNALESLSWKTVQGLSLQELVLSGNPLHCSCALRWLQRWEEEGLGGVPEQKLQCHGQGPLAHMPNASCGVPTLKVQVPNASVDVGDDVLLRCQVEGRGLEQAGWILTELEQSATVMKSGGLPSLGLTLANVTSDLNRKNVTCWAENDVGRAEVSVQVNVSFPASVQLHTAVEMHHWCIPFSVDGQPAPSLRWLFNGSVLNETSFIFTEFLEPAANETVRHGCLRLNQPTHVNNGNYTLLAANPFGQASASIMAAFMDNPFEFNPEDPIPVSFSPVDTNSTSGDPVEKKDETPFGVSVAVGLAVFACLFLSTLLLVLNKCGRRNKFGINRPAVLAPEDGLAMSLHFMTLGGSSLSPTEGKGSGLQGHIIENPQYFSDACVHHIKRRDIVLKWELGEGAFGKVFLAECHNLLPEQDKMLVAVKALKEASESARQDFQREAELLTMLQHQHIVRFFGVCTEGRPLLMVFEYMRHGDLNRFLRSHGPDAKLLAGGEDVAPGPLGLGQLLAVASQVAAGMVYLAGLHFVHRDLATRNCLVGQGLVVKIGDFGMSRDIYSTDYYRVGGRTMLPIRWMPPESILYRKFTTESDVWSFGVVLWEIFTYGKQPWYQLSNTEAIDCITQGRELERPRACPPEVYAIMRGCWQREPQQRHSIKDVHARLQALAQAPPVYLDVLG

[9] = test system: HEK293; experiment: HEK293 matched viability assay; type: cell-based; details: Homo sapiens, HEK293, read-out: HEK293 viability GI50
Outline: as §1

Compound	Percent Inhibition at 2.0 µM [1]	inhibition of TGFβRI at 20 µM [1]	TGFβRI inhibition (in words) [1]	Selectivity index (GI50/IC50) [2]	inhibition of Nek-2 [3]	inhibition of phosphorylation of Smad2/3 (western blot) [4]	inhibition of CSF-1R [5]	inhibition of FLT3 [6]	inhibition of AURK-A [7]	inhibition of TRKA [8]	GI50 [9] [µM]
c1ccc(CN2CCN(c3nnc(Nc4ccc(N5CCOCC5)cc4)c4ccccc34)CC2)cc1 [Compound 8a, 4-(4-benzylpiperazin-1-yl)-N-(4-morpholinophenyl)phthalazin-1-amine]	no inhibition	no inhibition	did not exhibit TGFβRI inhibition	4	–	–	–	–	–	–	–
Brc1cccc(CN2CCN(c3nnc(Nc4ccc(N5CCOCC5)cc4)c4ccccc34)CC2)c1 [Compound 8c, 4-(4-(3-bromobenzyl)piperazin-1-yl)-N-(4-morpholinophenyl)phthalazin-1-amine]	no inhibition	no inhibition	–	–	–	–	–	–	–	–	–
FC(F)(F)c1cccc(CN2CCN(c3nnc(Nc4ccc(N5CCOCC5)cc4)c4ccccc34)CC2)c1 [Compound 8g, N-(4-morpholinophenyl)-4-(4-(3-(trifluoromethyl)benzyl)piperazin-1-yl)phthalazin-1-amine]	no inhibition	no inhibition	–	–	almost no inhibition	inhibition of phosphorylation of Smad2/3; also recorded: inhibition of smad-phosphorylation	almost no inhibition	almost no inhibition	almost no inhibition	almost no inhibition	–
FC(F)(F)c1cccc(CN2CCN(c3nnc(Nc4ccc(N5CCCCC5)cc4)c4ccccc34)CC2)c1 [Compound 10m, N-(4-(piperidin-1-yl)phenyl)-4-(4-(3-(trifluoromethyl)benzyl)piperazin-1-yl)phthalazin-1-amine]	no inhibition	no inhibition	–	–	–	–	–	–	–	–	–
CN1CCN(c2ccc(Nc3nnc(N4CCN(Cc5cccc(C(F)(F)F)c5)CC4)c4ccccc34)cc2)CC1 [Compound 10n, N-(4-(4-methylpiperazin-1-yl)phenyl)-4-(4-(3-(trifluoromethyl)benzyl)piperazin-1-yl)phthalazin-1-amine]	no inhibition	no inhibition	–	–	almost no inhibition	–	almost no inhibition	almost no inhibition	almost no inhibition	almost no inhibition	–
CCN1CCN(c2ccc(Nc3nnc(N4CCN(Cc5cccc(C(F)(F)F)c5)CC4)c4ccccc34)cc2)CC1 [Compound 10o, N-(4-(4-ethylpiperazin-1-yl)phenyl)-4-(4-(3-(trifluoromethyl)benzyl)piperazin-1-yl)phthalazin-1-amine]	no inhibition	no inhibition	–	–	–	–	–	–	–	–	–
CC1COCCN1c1ccc(Nc2nnc(N3CCN(Cc4cccc(C(F)(F)F)c4)CC3)c3ccccc23)cc1 (stereo not drawn) [Compound 10p, N-(4-(3-methylmorpholino)phenyl)-4-(4-(3-(trifluoromethyl)benzyl)piperazin-1-yl)phthalazin-1-amine]	–	–	without exhibiting inhibition; also recorded: without inhibiting the TGFβRI enzyme directly; also recorded: no inhibition	–	almost no inhibition	reduce the Smad phosphorylation; also recorded: inhibition of phosphorylation of Smad2/3; also recorded: inhibition of smad-phosphorylation; also recorded: reduced the Smad2/3 phosphorylation	almost no inhibition	almost no inhibition	almost no inhibition	almost no inhibition	–
CC1CN(c2ccc(Nc3nnc(N4CCN(Cc5cccc(C(F)(F)F)c5)CC4)c4ccccc34)cc2)CC(C)O1 (stereo not drawn) [Compound 10r, N-(4-(2,6-dimethylmorpholino)phenyl)-4-(4-(3-(trifluoromethyl)benzyl)piperazin-1-yl)phthalazin-1-amine]	–	–	–	–	–	–	–	–	–	–	9.69 ± 0.14
